Assay outcomes: PubChem BioAssay, Sanford-Burnham Center for Chemical Genomics
A selection follows.
HKDC1 activator: increases human hexokinase HKDC1 activity; AID 493187; Q2TB90; 0.056% of 340,000 active; activity change, negative = activation, % at 20 µM; recombinant HKDC1, G6PDH/diaphorase resazurin fluorescence; stronger effect = lower value;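 active means activation of 40% or more at 20 µM, a change of -40% or lower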
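Material: in-house human HKDC1 enzyme, G6PDH and diaphorase coupling enzymes | Quantity: HKDC1 at 5 µg/mL final | Medium: Tris buffer at pH 8.0 containing MgCl2 | Compound dosing: 20 µM single dose | Schedule: 90 min reaction at room temperature, dark | Measured by: Resorufin fluorescence, 525/613 nm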
Numbers without * were called inactive.

SMILES	HKDC1 activator
O=c1c2ccccc2nc2n1CCC2	82
Cc1nc2c3cc(F)ccc3n(Cc3ccccc3)c2s1	-60*
O=c1cc(O)sc2ccccc12	43
O=C(CCCCC(=O)Sc1ccccc1)Sc1ccccc1	39
O=C(CSc1n[nH]c(-c2cccnc2)n1)Nc1ccc([N+](=O)[O-])cc1Br	46
CC1=NOC(=O)/C1=C\c1ccc(-c2ccc(Cl)cc2Cl)o1	54
O=C1C(O)=CC(=C(c2ccccc2)c2ccccc2)c2ccccc21	78
COc1ccc(S(=O)(=O)/N=C2/C=CC(=O)C(C)=C2C)cc1	52
CCN(CC)S(=O)(=O)c1cccc(C(=O)N/N=C(\C)c2ccc(O)cc2O)c1	-43*
COc1ccc(-c2csc(Nc3ccc(S(N)(=O)=O)cc3)n2)cc1	-42*
COC(=O)c1cc(=O)n(Cc2ccc(OC)cc2)c(=NCc2ccc(OC)cc2)s1	-43*
O=C(NNC(=O)c1cccnc1)NC1CCCCC1	-60*
CC(=O)C1=C(c2cccc([N+](=O)[O-])c2)N(C(C)=O)n2c(C)nnc2S1	-308*
COc1ccccc1/C=C\C(=O)NCC(=O)N/N=C/c1ccc(O)cc1O	-41*
O=c1[nH][nH]c2c(N=Cc3ccccc3O)ccc(F)c12	38
COc1cccc(/C=N/Nc2ccc([N+](=O)[O-])cn2)c1O	36
Cc1cc2c(N)cccc2nn1	35
COc1cc(C2c3c([nH]c(=O)[nH]c3=O)Nc3ccc4ccccc4c32)cc(OC)c1OC (stereo not drawn)	37
Cc1nc([N+](=O)[O-])c(Br)n1CC(=O)c1ccc2ccccc2c1	46
S=C(NCc1ccccn1)NN=Cc1ccccn1	-44*
O=C(NCc1ccncc1)C(=O)N/N=C/c1ccc(OCc2ccccc2)cc1	-58*
Clc1ccc(N=c2ssnc2Cl)nc1	-194*
Cc1ccc(C)c(S(=O)(=O)Nc2ccc(O)c3ccccc23)c1	48
Cc1cccc(NC2=C/C(=N/S(=O)(=O)c3cccs3)c3ccccc3C2=O)c1	53
CC(C)(C=O)C1=CC(=O)c2ccccc2C1=O	51
SMILES	HKDC1 activator
CCOc1ccc(S(=O)(=O)Nc2cc(SCC(=O)O)c(O)c3ccccc23)cc1	60
Cc1ccccc1NC(=S)N/N=C/c1ccc(O)cc1O	-42*
Oc1ccc(O)c(Cc2nc3ccccc3s2)c1	45
Cc1ccc(NC2c3ncccc3C(=O)N2c2ccccc2C)cc1C (stereo not drawn)	56
Cc1cc(C)n2nc(SCc3nnc(SCc4ccccc4Cl)s3)nc2n1	41
CN(C)CC1CCC/C(=C\c2ccc(OC(=O)c3ccc(Cl)cc3)cc2)C1=O (stereo not drawn)	37
Cc1cc(C)c2c(=O)[nH]cnc2n1	64
Oc1ccc(/C=N/NC(=S)Nc2cccnc2)c(O)c1	-40*
COC(=O)c1ccccc1NC1=C/C(=N\S(=O)(=O)c2cccs2)c2ccccc2C1=O	39
Oc1ccc(-c2cnns2)c(O)c1	45
COc1ccc(-n2cccc2/C=C2\C(=N)N3N=C(c4ccco4)SC3=NC2=O)cc1	35
O=C1C(=Cc2ccc(Br)o2)C(=O)c2ccccc21	36
CN(C)c1ccc(Cc2cc3c(O)ccc(O)c3cc(Cc3ccc(N(C)C)cc3)c2=O)cc1	60
COC1=CC(=O)c2c(ccc3ncnc(N)c23)C1=O	87
Cc1[nH]c2ccccc2c1C(C#N)(C#N)C1C(=O)c2ccccc2C1=O	57
O=C(CN(C(=O)CCC(=O)Nc1ccccn1)c1ccc2c(c1)OCO2)NCc1ccc(F)cc1	-46*
COc1ccc(-c2cc3ccccc3[nH]2)cc1	39
O=C1C(F)=CC(COC(c2ccccc2)(c2ccccc2)c2ccccc2)OC1n1cc(F)c(=O)[nH]c1=O (stereo not drawn)	40
COc1ccc2c(c1)CCc1c(C(=O)N3CCCc4ccccc43)noc1-2	38
O=C(O)c1ccccc1NS(=O)(=O)c1ccc(N/N=C/c2cccc(O)c2O)c([N+](=O)[O-])c1	36
O=C1CSC(=S)N1N=Cc1ccccc1O	-42*
CC(=O)n1cc(N(C(=O)CCl)c2ccc(C)cc2)c2ccccc21	41
COP(=O)(OC)c1ccc(NCc2cc(O)ccc2O)cc1	43
Cc1ccc(C(=O)c2c(C)oc3c2C(=O)C(=O)c2ccccc2-3)cc1	48
COc1ccc(CN2C(=O)c3cccnc3C2O)cc1 (stereo not drawn)	41
SMILES	HKDC1 activator
Cc1ccc(-n2c3nc(=O)[nH]c(=O)c-3cc3cc([N+](=O)[O-])ccc32)cc1C	61
COc1ccc(S(=O)(=O)/N=C2\C=C(Nc3ccc(O)cc3)C(=O)c3ccccc32)cc1	42
O=C1C(Cl)=C(NCc2cccnc2)C(=O)c2ccccc21	-45*
COc1cc(N(C)C)ccc1C=c1c2ccccc2n2c1cc(-c1ccccc1)[n+]2C	41
O=[N+]([O-])c1ccc(NN=Cc2ccc(O)cc2O)nc1	37
CCOc1ccc(/C=C2/SC(=S)N(CCC(=O)Nc3ccc(C(=O)O)cc3)C2=O)cc1	43
O=C1C(SCCO)=C(SCCO)C(=O)c2ccccc21	72
O=C(NN1CCOCC1)c1ccc(Cl)c([N+](=O)[O-])c1	36
Fc1ccc(N=C2NN=C(c3cc(F)ccc3F)CS2)cc1	-218*
O=C(CNC(=O)c1ccc2c(c1)OCCO2)N/N=C/c1ccc(O)cc1O	-51*
CCC[n+]1c2ccccc2cc2ccccc21	37
S=C(NCCc1ccc(Cl)cc1)NCc1ccccc1	-63*
CCN(CC)C(=O)c1ccc(C(=O)c2c(C)cc(C)cc2C)cc1	39
CC(=NNC(=S)N1CC2CCC(CC2)C1)c1cccc(C)n1	-47*
CC1(C)Cc2c(c(N3CCOCC3)nc3sc4c(NCC5CCCO5)nnnc4c23)CS1 (stereo not drawn)	45
Cc1ccc(/C=C/c2nc3sc(C(=O)O)c(C)c3c(=O)[nH]2)cc1[N+](=O)[O-]	47
O=C(O)CCNc1cc(N2CCN(C(=O)c3ccco3)CC2)c2noc3c2c1C(=O)c1ccccc1-3	39
O=[N+]([O-])c1ccc(Sc2nc3ccccc3o2)c([N+](=O)[O-])c1	35
Cc1ccc(-c2nc(NC(=O)CSc3cc(C)c4ccccc4n3)ns2)cc1	57
COC(=O)CCC(=O)OC1(C)C(=O)C2=COC(c3ccc(OC)cc3)=CC2=C(Br)C1=O (stereo not drawn)	37
CCCCN(CCCC)C(=S)N/N=C/c1c(C)[nH]n(-c2ccccc2)c1=O	-41*
Cc1ccc(S(=O)(=O)/N=C2\C=C(Nc3cccc(C(=O)O)c3)C(=O)c3ccccc32)cc1	45
CCCCNC(=O)c1sc(=S)n2c1[nH]c(=O)c1ccc(C(=O)NCCc3ccc(OC)c(OC)c3)cc12	48
Cc1c(Cc2ccccc2)sc(NC(=O)Cc2ccccc2)c1C(N)=O	-52*
O=C(O)CSc1cc(NS(=O)(=O)c2ccc(Cl)cc2)c2ccccc2c1O	65
CCc1ccc(S(=O)(=O)/N=C2\C=C(Nc3ccc(C(=O)O)cc3)C(=O)c3ccccc32)cc1	54
